Reference: ChEMBL document CHEMBL1137196, “Non-peptide oxytocin agonists” (Bioorg Med Chem Lett, 2004)

Columns and labels:
[1] = molecular target: T1, Oxytocin receptor (Homo sapiens, UniProt P30559); experiment: Effective concentration for human Oxytocin receptor
T1 sequence (P30559 whole entry): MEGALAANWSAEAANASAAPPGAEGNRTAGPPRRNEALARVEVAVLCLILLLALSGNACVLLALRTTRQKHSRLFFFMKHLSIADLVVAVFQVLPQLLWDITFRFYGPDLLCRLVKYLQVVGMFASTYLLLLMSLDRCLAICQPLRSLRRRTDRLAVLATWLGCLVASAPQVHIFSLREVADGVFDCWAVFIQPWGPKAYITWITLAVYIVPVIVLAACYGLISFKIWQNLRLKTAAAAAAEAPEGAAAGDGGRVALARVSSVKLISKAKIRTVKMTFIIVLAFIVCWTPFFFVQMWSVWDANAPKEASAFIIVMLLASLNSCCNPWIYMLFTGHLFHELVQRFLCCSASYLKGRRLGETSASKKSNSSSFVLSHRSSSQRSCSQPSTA
Outline: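 CHO cells kept in phenol red-free DMEM with penicillin and 10% foetal calf serum, dual-transfected with human OT receptor and NFAT-luciferase constructs, then grown 24 h at 37°C/5% CO2 before and after plating. Compounds were diluted from 10 mM DMSO stocks (0.1% DMSO final). Luciferase was read after 5 h at 37°C. EC50 came from a 4-parameter logistic fit; mean ± SD (n≥3), or mean ± range where n=2.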

[2] = molecular target: Vasopressin V2 receptor (Homo sapiens, UniProt P30518); experiment: Effective concentration for human Vasopressin V2 receptor
Chain of Vasopressin V2 receptor (P30518 whole entry): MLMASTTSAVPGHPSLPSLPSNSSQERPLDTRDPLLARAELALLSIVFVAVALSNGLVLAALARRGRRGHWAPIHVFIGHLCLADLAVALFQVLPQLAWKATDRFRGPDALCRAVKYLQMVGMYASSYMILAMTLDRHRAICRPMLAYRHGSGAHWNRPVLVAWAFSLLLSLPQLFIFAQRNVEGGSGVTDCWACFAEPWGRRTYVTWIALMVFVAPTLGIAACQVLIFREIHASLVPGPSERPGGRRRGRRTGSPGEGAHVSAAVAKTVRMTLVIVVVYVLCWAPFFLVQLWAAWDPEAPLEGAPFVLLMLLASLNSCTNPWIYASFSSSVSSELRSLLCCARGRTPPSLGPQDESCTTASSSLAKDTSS
Outline: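 293 cells in phenol red-free DMEM with penicillin and 10% foetal calf serum were dual-transfected with V2 receptor and CRE-luciferase constructs, then grown 24 h at 37°C/5% CO2 before and after plating. Compounds came from 10 mM DMSO stocks (0.1% DMSO final). Luciferase was measured after 5 h at 37°C. EC50 from a 4-parameter logistic fit; mean ± SD (n≥3), or mean ± range where n=2.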

[3] = molecular target: Oxytocin receptor (Homo sapiens) (UniProt P30559); experiment: Agonist activity against Oxytocin receptor relative to oxytocin at 3 uM

CO[C@@H]1C[C@@H](C(=S)N2CCC(N3CCCC3)CC2)N(C(=O)NCc2ccc(C(=O)N3CCCCc4sccc43)cc2Cl)C1
EC50 [1]: 480 nM
EC50 [2]: 100 nM

Cc1ccn(-c2ccc(C(=O)N3Cc4cccn4Cc4ccccc43)c(Cl)c2)n1
Relativity [3]: < 10%

CO[C@@H]1C[C@@H](C(=O)N2CCCN(C)CC2)N(C(=O)NCc2ccc(C(=O)N3CCCCc4sccc43)cc2Cl)C1
EC50 [1]: 2800 nM
EC50 [2]: 1300 nM

Cc1cc(C(=O)N2CCCCc3ccccc32)ccc1CNC(=O)NCC(=O)N(C)C
Relativity [3]: 33%

Cc1cc(C(=O)N2CCCCc3sccc32)ccc1CNC(=O)N1CCC[C@H]1C(=S)N1CCCN(C)CC1
EC50 [1]: 640 nM
EC50 [2]: 890 nM

Cc1cc(C(=O)N2Cc3cnn(C)c3Nc3ccccc32)ccc1CNC(=O)N1CCC[C@H]1C(=S)N1CCCN(C)CC1
EC50 [1]: 33 nM
EC50 [2]: 850 nM

CO[C@@H]1C[C@@H](C(=O)NCCN(C)C)N(C(=O)NCc2ccc(C(=O)N3CCCCc4sccc43)cc2Cl)C1
EC50 [1]: > 10000 nM
EC50 [2]: 1800 nM

CO[C@@H]1C[C@@H](C(=S)N2CCCN(C)CC2)N(C(=O)NCc2ccc(C(=O)N3CCCCc4sccc43)cc2Cl)C1
EC50 [1]: 430 nM
EC50 [2]: 230 nM

CN1CCCN(C(=S)[C@@H]2CCCN2C(=O)NCc2ccc(C(=O)N3CCCCc4sccc43)cc2Cl)CC1
EC50 [1]: 810 nM
EC50 [2]: 1800 nM

CO[C@@H]1C[C@@H](C(=O)N2CCC(N3CCCC3)CC2)N(C(=O)NCc2ccc(C(=O)N3CCCCc4sccc43)cc2Cl)C1
EC50 [1]: 2300 nM
EC50 [2]: 1100 nM

CO[C@@H]1C[C@@H](C(=O)NCCc2ccccn2)N(C(=O)NCc2ccc(C(=O)N3CCCCc4sccc43)cc2Cl)C1
EC50 [1]: 1500 nM
EC50 [2]: 570 nM

CO[C@@H]1C[C@@H](C(=O)N2CCC(N3CCCCC3)CC2)N(C(=O)NCc2ccc(C(=O)N3CCCCc4sccc43)cc2Cl)C1
EC50 [1]: 2200 nM
EC50 [2]: 1200 nM

CC(C)NC(=O)C[C@H]1CCCN(C(=O)c2ccc(N3CCCC3)cc2Cl)c2ccccc21
Relativity [3]: < 10%

CO[C@@H]1C[C@@H](C(=S)NCCc2ccccn2)N(C(=O)NCc2ccc(C(=O)N3CCCCc4sccc43)cc2Cl)C1
EC50 [1]: 470 nM
EC50 [2]: 200 nM
